High-throughput results (PubChem BioAssay)
Shown is part of a subset that was picked to be rich in hits.
Fibroblast inh: blocks proliferation of human lung fibroblasts; viability, % at 10 µM; LL 47 human lung fibroblast viability, ATP luminescence; stronger effect = lower value; AID 719; 85,000 tested, 1.1% active;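 active means viability at or below 50% in the single dose screen; inactive means viability above 50%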;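 further: compound exposure lasted 72 h before the ATP readout; 100% = median luminescence of untreated cell-only wells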
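Signal: luminescent ATP detection, CellTiter-Glo; assay system: LL 47 human lung fibroblasts; input: 1,150 cells/well; incubation: overnight cell rest, 72 h compound treatment at 37 °C; measure: % viability versus median cells-only luminescence; medium: IMEM growth medium with 15% fetal bovine serum; dosing: compound addition at 0.1% DMSO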
PTEN del growth: PTEN-deleted cell growth suppression. HCT116 PTEN-null viability, CellTiter-Glo, 60 h; stronger effect = lower value. viability, % at 10 µM. 140,000 tested, 1.2% active;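 active means viability at or below a set limit, 4 SD under the median of all tested compounds, cut at about 3.7% in these data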;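 further: PTEN knockout HCT116 line with beta catenin targeted HCT116 as companion control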
HCT116 bCat-KO: beta-catenin-lacking colon tumor cell growth suppression. AID 818. 140,000 tested, 1.5% active. viability, % at 10 µM. HCT116 beta-catenin knockout viability, CellTiter-Glo, 60 h; stronger effect = lower value;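 active means viability at or under a set limit, the compound median less 4 SD, cut at about 6% in these data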;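 further: 0% = Hyamine 1622 control at 20 µM and 100% = untreated cell control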
HUVEC prolif 384: blocks proliferation of human endothelial cells; HUVEC proliferation, CellTiter-Glo luminescence, 72 h; stronger effect = lower value; viability, % at 10 µM (by protocol); 86,000 tested, 1.1% active;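 active means viability at or below 30%; inactive means viability above 30%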;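 further: 100% = median luminescence of DMSO-only cell control wells on each plate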
Calb biofilm kill: kills Candida albicans biofilms; C. albicans biofilm + clotrimazole, Alamar Blue; inhibition, % at 6 µM; 85,000 tested, 0.14% active; AID 834;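 active means inhibition above 20%; inactive means inhibition below 20%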;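 further: preformed 24 hr biofilms exposed to compound for 48 hr; 0% = biofilm without compound and 100% = blank killed by clotrimazole plus chlorhexidine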
H69AR inhibit: growth inhibitors of human H69AR lung tumor cells; H69AR lung tumor viability, ATP luminescence, 72 h; stronger effect = lower value; viability, % at 10 µM; 85,000 tested, 6% active;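 active means viability at or below 40%; inactive means viability above 40%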;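 further: multidrug resistant small cell line overexpressing MRP-1 efflux transporter; 100% = mean luminescence of untreated control wells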
* marks the source's active call; other numbers are inactive results; / = not tested or not shown.

SMILES | Fibroblast inh | PTEN del growth | HCT116 bCat-KO | HUVEC prolif 384 | Calb biofilm kill | H69AR inhibit
Cn1cnc([N+](=O)[O-])c1S(=O)(=O)c1cccc(Cl)c1 | / | 0.9* | 1.2* | / | / | /
COc1ccc(C(=O)Oc2c(CN3CCOCC3)cc(Cl)c3cccnc23)cc1 | 47* | 3.1* | 4.9* | 82 | 9 | 2.4*
CN(C)S(=O)(=O)c1cccc(N=c2scc(-c3ccc4c(c3)NC(=O)CO4)n2CC2CCCO2)c1 (stereo not given) | 93 | 23 | 17 | 64 | 3 | 34*
Fc1ccc(Cc2nnc(-c3cccs3)o2)cc1 | 102 | 88 | 92 | 109 | 24* | 110
N#CC1=C(N)Oc2cc(N)ccc2C1c1cccnc1 (stereo not given) | / | 59 | 57 | / | / | /
CCc1nnc(NC(=O)c2ccc(S(=O)(=O)N(CC)Cc3ccccc3)cc2)o1 | 69 | 12 | 18 | 70 | 6 | 21*
O=C(CC(Nc1ccc(F)cc1)C(=O)OCC(=O)c1cccs1)c1ccccc1 (stereo not given) | / | 75 | 83 | / | / | /
CCOC(=O)C1=C(C)NC(C)=C(C(=O)OC)C1c1cccc([N+](=O)[O-])c1 (stereo not given) | 95 | 87 | 87 | 78 | 13 | 92
COCCNC(=S)N/N=C(\C)c1ccccc1OC | / | 87 | 92 | / | / | /
O=C1NCCCc2c1oc1ccc(O)cc21 | 105 | 72 | 70 | 102 | 2 | 65
CCN(CC)S(=O)(=O)c1ccc(-c2nnc(SCC(=O)Nc3ccc4c(c3)OCO4)o2)cc1 | 96 | 105 | 98 | 64 | 5 | 32*
CC(=O)Nc1ccc(/C(C)=N/NC(=O)c2ccccc2Cl)cc1 | / | 107 | 91 | / | / | /
COc1ccc(NC(=O)CSc2nc3c(c(=O)n2-c2ccc(F)cc2)SCC3)cc1 | 104 | 99 | 82 | 93 | 6 | 88
O=C(N/N=C/c1cn(-c2ccccc2)nc1-c1ccccc1)c1ccco1 | / | 101 | 101 | / | / | /
Oc1c(CN2CCN(c3ccccn3)CC2)cc(Cl)c2cccnc12 | 34* | 2.6* | 2.0* | 60 | 3 | 0.1*
Clc1ccc(COn2nnc3ccccc32)c(Cl)c1 | 86 | 78 | 66 | 88 | 0 | 87
O=C(c1c[nH]c(C(=O)C(Cl)(Cl)Cl)c1)c1ccccc1Cl | 62 | 31 | 9 | 81 | 2 | 23*
O=c1cc(N2CCC3(CC2)OCCO3)[nH]c(=O)n1C1CCCCC1 | 94 | 100 | 92 | 99 | -2 | 69
O=C(COC(=O)c1cc([N+](=O)[O-])ccc1NCc1ccccc1)NCc1ccccc1Cl | / | 80 | 80 | / | / | /
Cn1c(N/N=C2\CCCc3ccccc32)nc2c1c(=O)n(Cc1ccc(F)cc1)c(=O)n2C | / | 1.2* | 1.2* | / | / | /
COc1ccc(CC(=O)Nc2ccc(-c3nc4cc(C)ccc4o3)c(O)c2)cc1OC | 40* | 8 | 13 | 91 | 8 | 49
Cc1ccc(Nc2nc(Nc3ccc(C)cc3)nc(SC3=NCCS3)n2)cc1 | 88 | 3.5* | 4.2* | 76 | 3 | 11*
C=CCOC(=O)C1=C(C)NC(SC)=C(C#N)C1c1cccs1 (stereo not given) | 65 | 23 | 25 | 55 | 6 | 20*
COC(=O)c1ccccc1NC(=O)C1CC(=O)N(c2ccc(F)cc2)C1 (stereo not given) | / | 87 | 94 | / | / | /
CCOc1cc(-c2cc(-c3ccccc3)nc(N)c2C#N)ccc1O | 82 | 11 | 10 | 53 | 2 | 23*
SMILES | Fibroblast inh | PTEN del growth | HCT116 bCat-KO | HUVEC prolif 384 | Calb biofilm kill | H69AR inhibit
C=C(C)COc1ccc(-c2[nH]ncc2Oc2ccccc2OCC)c(O)c1 | 56 | 50 | 56 | 27* | 3 | /
O=C(Nc1ccc(N2CCN(C(=O)c3ccccc3)CC2)c(Cl)c1)c1ccc(Br)o1 | / | 15 | 10 | / | / | /
Cc1ccc2c(c1)CCCN2C(=O)c1cc2ccccc2oc1=O | 101 | 99 | 105 | 107 | -3 | 91
COc1ccc(/C=C2\CCc3ccccc3C2=O)cc1OC | / | 8 | 7 | / | / | /
CCOc1cc(N2CCOCC2)c(OCC)cc1NS(=O)(=O)c1ccc(Cl)s1 | / | 11 | 11 | 58 | 1 | 20*
CC12CCC(C(=O)Nc3cc(Cl)ccc3Cl)(C/C1=N\O)C2(C)C (stereo not given) | 94 | 92 | 97 | 99 | 4 | 89
COc1ccc(N(C(=O)CCl)C(C(=O)NCCc2ccccc2)c2cccs2)cc1Cl (stereo not given) | / | 0.9* | 1.8* | / | / | /
CC(C)c1nnc(NC(=O)c2c(O)c3cccc4c3n(c2=O)CCC4)s1 | 67 | 34 | 42 | 109 | 6 | 34*
COCCn1c(C)cc(C(=O)CSc2nc3ccccc3o2)c1C | 94 | 71 | 71 | 25* | 1 | 91
OCCCCNCc1ccc(OCc2ccc(Cl)cc2Cl)cc1 | / | 1.6* | 1.8* | / | / | /
O=C(c1ccco1)N1CCN(c2ncnc3scc(-c4cccs4)c23)CC1 | 88 | 77 | 67 | 69 | / | 43
CS(=O)(=O)N1CCN(c2ccc(NC(=O)C(c3ccccc3)c3ccccc3)cc2)CC1 | 94 | 84 | 93 | 95 | 6 | 87
CCN(CC(=O)NC(C)C)Cc1nc2sc3c(c2c(=O)[nH]1)CCC3 | 93 | 89 | 93 | 87 | 0 | 37*
CCOCCCNC(=O)c1cc(C)nn1-c1ccccc1 | 93 | 113 | 109 | 95 | 8 | 92
CCOC(=O)C1CCCN(C(=S)Nc2cccc(Cl)c2C)C1 (stereo not given) | / | 90 | 94 | / | / | /
O=C(CNc1cc(S(=O)(=O)N2CCCC2)ccc1OCC(F)(F)F)Nc1ccc(SC(F)F)cc1 | / | 45 | 43 | / | / | /
CCn1cc(C(=O)O)c(=O)c2cc(F)c(N3CCNCC3)nc21 | 100 | / | / | 94 | 22* | 88
COc1cc(NC(=S)NCCCN2CCOCC2)cc(OC)c1 | / | 91 | 95 | / | / | /
O=C(NCc1cccnc1)NC1(C(F)(F)F)Oc2ccc(Cl)cc2O1 (stereo not given) | 70 | 21 | 23 | 51 | 15 | 31*
N#CCC(CNc1ncc(C(F)(F)F)cc1Cl)OC(=O)c1ccc(Cl)cc1Cl (stereo not given) | / | 63 | 64 | / | / | /
Cc1nn(C)c(C)c1NC(=O)CSc1nc(Cc2ccccc2)nc2c1cnn2-c1ccccc1 | 87 | / | / | 87 | 2 | 5.3*
N=C1C(c2nc3ccccc3[nH]2)=C(O)CN1c1ccccc1 | 94 | 70 | 78 | 94 | 1 | 32*
Cc1c(-c2cccs2)[n+](=O)c2c(n1[O-])CCCCC2 | 97 | 104 | 96 | 102 | 9 | 100
O=C1CSC(c2ccccc2)N1c1nnc(C23CC4CC(CC(C4)C2)C3)s1 (stereo not given) | / | 77 | 80 | / | / | /
CCOc1ccccc1C(=O)Nc1ccc(-c2nnc(-c3ccc(C)cc3)o2)cc1 | 101 | / | / | 102 | -3 | 99
CCOC(=O)c1nnc(-c2cccs2)nc1Oc1ccccc1C(=O)OC | 97 | 97 | 97 | 74 | 1 | 31*
O=[N+]([O-])c1ccc(Sc2nnnn2-c2ccccc2)c(Cl)c1 | 44* | 19 | 18 | 51 | 4 | 5.1*
CN(C)c1nc(-c2ccccn2)nnc1-c1ccccc1 | 13* | 14 | 13 | 11* | 1 | 53
Cc1ccc(Cn2ccc(NC(=O)c3nn(C)cc3[N+](=O)[O-])n2)cc1 | / | 2.6* | 5.0* | / | / | /
